# Screens as filed in PubChem BioAssay.
# Rows were chosen to be rich in hits. Some 2.3% of all compounds tested hit in one or more screens of this group.
# TRPC4 potent: allosteric potentiators of mouse TRPC4 channel; HEK293 TRPC4beta/mu-opioid, DAMGO EC20, Fluo-4 Ca2+ flux; hits give high values; B-score at 10 µM; hit rate 0.42% among 310,000; AID 2227;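 active means B-score of calcium response area above 5 SD of library B-scores, with initial fluorescence ratio within 5 SD of library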;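 further: B-score of integrated fluorescence ratio over time as area under calcium response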
# TRPC4 agonist: opens the mouse TRPC4 cation channel; Q9QUQ5; HEK293 TRPC4beta/mu-opioid, Fluo4 calcium fluorescence; hits give high values; B-score at 10 µM; hit rate 0.49% among 310,000; AID 2237;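 active means B-score above 5 SD of library B-scores, and initial fluorescence ratio not above library mean plus 5 SD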;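 further: positive B-score marks a calcium rise read as TRPC4 activation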
#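 Assay system: HEK293 cells stably co-expressing mouse TRPC4beta and mu-opioid receptor / Timing: Fluo4 dye loading 45 min at room temperature, 110 s recording / Signal: Fluo4 calcium-sensitive dye fluorescence, kinetic, 1 Hz baseline / Read-out: integrated baseline-normalised fluorescence ratio, converted to per-well B score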
# TRPC4 block: inhibitors of mouse TRPC4 channel; B-score at 10 µM; HEK293 TRPC4beta/mu-opioid, DAMGO-evoked Fluo4 calcium flux; hits give low values; AID 2247; hit rate 0.39% among 300,000;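 active means B-score over 3 SD under the library average, no early fluorescence shift, positive overall ratio signal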
#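 Test system – stable TRPC4beta/mu-opioid receptor HEK293 cells · Probe or stimulus – DAMGO, a submaximal dose followed by a maximal one · Dosing – one concentration per compound · Signal – Fluo4 calcium fluorescence by kinetic imaging, 5 s 1 Hz baseline · Evaluation – per-well B score of integrated baseline-normalized Fluo4 ratio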
# TRPC6 inh: blocks the mouse TRPC6 cation channel; B-score at 10 µM; Q61143; HEK293-TRPC6, membrane potential dye, ACh-evoked depolarization; hits give low values; AID 2553; hit rate 1.1% among 310,000;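 active means B-score under library mean minus 3 SD, initial fluorescence not abnormally high, positive integrated signal ratio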;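 further: B-score derived from integrated fluorescence ratio over the kinetic read; more negative B-score means stronger inhibition of depolarization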
# Target sequence (Q61143 whole entry, looked up): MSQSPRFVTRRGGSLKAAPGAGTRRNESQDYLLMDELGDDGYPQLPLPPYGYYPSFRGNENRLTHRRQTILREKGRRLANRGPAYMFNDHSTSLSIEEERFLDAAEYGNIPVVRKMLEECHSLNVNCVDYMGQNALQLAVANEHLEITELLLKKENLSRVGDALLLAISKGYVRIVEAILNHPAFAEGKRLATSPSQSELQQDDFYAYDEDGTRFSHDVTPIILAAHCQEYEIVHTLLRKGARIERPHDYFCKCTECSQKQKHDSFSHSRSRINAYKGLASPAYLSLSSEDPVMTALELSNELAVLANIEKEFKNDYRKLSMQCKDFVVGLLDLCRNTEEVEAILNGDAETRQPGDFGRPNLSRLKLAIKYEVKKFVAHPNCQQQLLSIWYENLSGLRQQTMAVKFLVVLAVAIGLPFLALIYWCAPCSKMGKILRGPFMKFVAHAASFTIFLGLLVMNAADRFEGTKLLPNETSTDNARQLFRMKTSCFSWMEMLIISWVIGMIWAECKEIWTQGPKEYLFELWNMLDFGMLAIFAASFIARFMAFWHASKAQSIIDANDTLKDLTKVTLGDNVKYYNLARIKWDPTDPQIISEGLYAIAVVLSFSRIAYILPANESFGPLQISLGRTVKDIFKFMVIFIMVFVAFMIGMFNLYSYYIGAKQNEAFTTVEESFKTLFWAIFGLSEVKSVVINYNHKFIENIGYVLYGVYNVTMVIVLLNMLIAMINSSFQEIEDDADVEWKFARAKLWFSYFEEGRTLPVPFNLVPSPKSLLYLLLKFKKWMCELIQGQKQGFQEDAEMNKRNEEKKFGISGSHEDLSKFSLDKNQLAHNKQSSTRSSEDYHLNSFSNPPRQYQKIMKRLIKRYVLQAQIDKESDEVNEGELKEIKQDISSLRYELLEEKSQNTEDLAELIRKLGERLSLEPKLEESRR
# TRPC6 activator: mouse TRPC6 channel activation; Q61143; HEK293-TRPC6 membrane potential dye fluorescence; hits give high values; B-score at 10 µM; hit rate 0.13% among 310,000;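 active means B-score of the integrated fluorescence ratio above library mean plus 3 SD, and starting fluorescence ratio within library mean plus 5 SD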;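 further: higher score means more depolarization so channel activation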
# TRPC4 spec 2: mouse TRPC4 off-target activity of TRPC6 inhibitors, second screen; AID 2776; HEK293 TRPC4/MOR, membrane potential dye fluorescence; channel activated by saturating DAMGO dose; inhibition, % at 10 µM; shares compounds with TRPC6 inh; hit rate 42% among 920;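 active means compounds whose fluorescence signal differed from control wells by over 3 SD, either direction, in both duplicate plates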
# TRPC4 spec: selectivity of TRPC6 inhibitors: effect on mouse TRPC4; shares compounds with TRPC6 inh; HEK293 TRPC4/mu-opioid, membrane potential fluorescence; activity change, negative = inhibition, % at 10 µM; hit rate 61% among 920; AID 2777;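 active means rise or fall in signal beyond 3 SD of buffer-only wells in both replicate plates, either sign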;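 further: integrated kinetic ratio of fluorescence range over baseline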
# HEK293 MPD ctr 2-1: second check of TRPC6 inhibitor effects in parental HEK293 cells; parental HEK293 membrane potential dye fluorescence; maximal acetylcholine challenge after compound addition; shares compounds with TRPC6 inh; signal change vs control, % at 10 µM; hit rate 31% among 920;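 active means membrane potential signal moving either way by over 3 SD of the maximum-effect control, in both duplicate plates, meaning non-specific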
# HEK293 MPD ctr-1: checks TRPC6 inhibitor effects in parental HEK293 cells; membrane potential signal change, % at 10 µM; hit rate 60% among 920; parental HEK293 membrane potential dye fluorescence; shares compounds with TRPC6 inh;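 active means membrane potential signal shifting up or down by more than 3 SD of buffer-only wells, on both duplicate plates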
# HEK293 MPD ctr-2: checks TRPC6 modulator effects in parental HEK293 cells. shares compounds with TRPC6 inh. membrane potential dye fluorescence. membrane potential signal change, % at 10 µM. hit rate 51% among 2,400. AID 488924;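 active means membrane potential signal moves up or down beyond 5 SD from buffer-only wells, on both duplicate plates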
# HEK293 MPD ctr 2-2: second counter-screen for TRPC6 modulators: effect in parental HEK293 cells. membrane potential dye fluorescence; after compound, maximal acetylcholine stimulation. shares compounds with TRPC6 inh. hit rate 14% among 2,400. inhibition, % at 10 µM;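 active means membrane potential signal drops by more than 5 SD from the mean control signal, in both duplicate plates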;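 further: plate controls were acetylcholine ECmax control wells for no effect and buffer only wells for full effect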
# TRPC4 ctr mod: mouse TRPC4 off-target activity of TRPC6 modulators; shares compounds with TRPC6 inh; HEK293 TRPC4/mu-opioid, membrane potential fluorescence; percent change from control (negative = decrease, positive = increase), % at 10 µM; hit rate 69% among 2,400; AID 488927;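 active means membrane potential signal moved up or down beyond 5 SD of buffer control wells, in both duplicate plates, actives on both sides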;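 further: plate controls were assay buffer wells for no effect and DAMGO maximal-effect wells for full effect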
# TRPC4 ctr inh 2: mouse TRPC4 off-target activity of TRPC6 modulators, second screen; shares compounds with TRPC6 inh; HEK293 TRPC4/mu-opioid, membrane potential dye fluorescence; stimulated with maximal-effect DAMGO; inhibition, % at 10 µM; hit rate 55% among 2,400;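 active means drop in membrane potential signal beyond 5 SD of the control wells in both duplicate plates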;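 further: TRPC4 counter screen for TRPC6 hits run under conditions tuned for TRPC6 not TRPC4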
# TRPC6 inh conf: confirmation of mouse TRPC6 inhibitors; shares compounds with TRPC6 inh; HEK293-TRPC6, membrane potential dye, ACh-evoked depolarization; hit rate 43% among 3,300; inhibition, % at 10 µM;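 active means fluorescence ratio falls more than 5 SD below the full-stimulation control mean, in both duplicate runs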;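 further: integrated fluorescence ratio of peak minus minimum over baseline after agonist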
# TRPC6 act conf: confirmation of mouse TRPC6 activators; hit rate 11% among 2,800; activation, % at 10 µM; shares compounds with TRPC6 inh; AID 488961; HEK293-TRPC6 membrane potential dye fluorescence, FDSS;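 active means ratio signal rise beyond 5 SD above unstimulated control wells' mean, seen in both duplicate runs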;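 further: plate controls were buffer EC0 wells for no effect and acetylcholine ECmax response for full effect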
# * = called active by the depositor; i = inactive; · = no result given.
SMILES,TRPC4 potent,TRPC4 agonist,TRPC4 block,TRPC6 inh,TRPC6 activator,HEK293 MPD ctr-2,HEK293 MPD ctr 2-2,TRPC4 ctr mod,TRPC4 ctr inh 2,TRPC6 inh conf,TRPC6 act conf,others
CC(C)c1ccc(N2C(=O)CC(Sc3ncn[nH]3)C2=O)cc1 (centres undefined),i,i,i,i,i,·,·,·,·,·,·,
CCOC(=O)c1nnc(-c2ccccc2)nc1NCc1ccccc1,i,i,i,i,i,·,·,·,·,·,·,
O=S(=O)(NCCNc1ncc(C(F)(F)F)cc1Cl)C(F)(F)F,i,i,i,-5.3*,i,i,i,14%*,32%*,50%*,i,
CCC1CCCCN1Cc1nc2c(c(=O)n(C)c(=O)n2C)n1CCCc1ccccc1 (centres undefined),i,i,i,i,i,·,·,·,·,·,·,
COc1ccc(C(C(=O)NC2CCCC2)N(CCCO)C(=O)c2snc(C(N)=O)c2N)cc1 (centres undefined),i,i,i,i,i,·,·,·,·,·,·,
NC(=O)c1c(NC(=O)C2c3ccccc3Oc3ccccc32)sc2c1CCCCC2,i,i,i,-5.1*,i,i,i,i,i,i,i,
CN(C)CCCN(C(=O)c1ccc2c(c1)OCCO2)c1nc2cc3c(cc2s1)OCO3,i,i,i,-5.7*,i,i,i,-18%*,80%*,78%*,i,
O=C(Nc1ccc(O)cc1)/C(=C\C=C\c1ccccc1)NC(=O)c1ccccc1,i,i,i,-5.6*,i,i,i,i,37%*,i,i,
CCC1CCCCN1CCCNC(=O)CSc1nc2nc(C)c(Cc3ccc(C)cc3)c(C)n2n1 (centres undefined),i,i,i,i,i,·,·,·,·,·,·,
CC1CCc2nc(NC(=O)CN3CCN(c4ccccc4)CC3)sc2C1 (centres undefined),i,i,i,i,i,·,·,·,·,·,·,
NCCCC(=O)N1c2ccccc2Sc2ccc(Cl)cc21,i,i,i,-5.3*,i,i,i,i,54%*,64%*,i,
COc1cc(C(CCN2CCCC(C)C2)c2c(OC)cc(OC)c3c(-c4ccccc4)cc(=O)oc23)cc(OC)c1OC (centres undefined),i,i,i,-7.8*,i,·,·,·,·,i,i,TRPC4 spec 2=44%*;TRPC4 spec=-11%*;HEK293 MPD ctr 2-1=i;HEK293 MPD ctr-1=i
Cc1cc(Cl)ccc1C(=O)C1CCCN(C(=O)c2cnsn2)C1 (centres undefined),i,i,i,-6.7*,i,·,·,·,·,i,·,TRPC4 spec 2=i;TRPC4 spec=26%*;HEK293 MPD ctr 2-1=i;HEK293 MPD ctr-1=18%*
CC1(c2nnc(-c3cccc(Cl)c3)o2)CC(c2ccccc2)=NO1 (centres undefined),i,i,i,i,i,·,·,·,·,·,·,
O=[N+]([O-])c1ccc2c(c1)/C(=N\O)c1ccccc1-2,i,i,i,i,i,·,·,·,·,·,·,
Cc1cccn2c(=O)c(C(=O)NCCCN3CC(C)CC(C)C3)c(O)nc12 (centres undefined),i,73*,i,-5.1*,i,-140%*,i,i,i,i,i,
CCC(=O)c1ccc(OCC(=O)Nc2cc(S(=O)(=O)N3CCCCC3)ccc2N2CCN(CC)CC2)cc1,i,i,i,i,i,·,·,·,·,·,·,
Nc1[nH]nc2nc(NCc3ccccc3)c3c(c12)CCN(Cc1ccccc1)C3,i,i,i,-5.4*,i,i,i,-16%*,49%*,42%*,i,
COc1cc(OC)c(C2N(c3ccc(Cl)c(Cl)c3)C(=O)C3CCCN32)cc1OC (centres undefined),i,i,i,i,i,·,·,·,·,·,·,
Cc1cc(NC(=O)c2ccc3c(c2)C(=O)N(C)C3=O)no1,i,i,i,-6.1*,i,-99%*,i,-19%*,i,i,i,
O=C(NNc1ccccc1[N+](=O)[O-])Nc1cccc(Cl)c1,i,i,i,i,i,·,·,·,·,·,·,
O=C(COC(=O)c1ccc(Cl)cc1[N+](=O)[O-])NC(=O)c1ccccc1,i,i,i,-5.9*,i,i,i,i,i,i,i,
O=C(CNC(=O)c1ccccc1F)N/N=C/c1cn[nH]c1-c1ccccc1,i,i,i,-5.8*,i,i,i,i,i,i,·,
CC(=O)N1CCN(c2ccnc3cc(Cl)ccc23)CC1,i,i,i,i,i,·,·,·,·,·,·,
N#Cc1cc2[nH]c3ccccc3c2[n+](-c2ccc([N+](=O)[O-])cc2)c1N,i,i,i,-9.9*,i,-322%*,94%*,-18%*,97%*,75%*,i,
C/C=C/C=C/C(=O)N1CC[C@]23c4ccccc4N[C@H]4N(C)c5cccc6c5[C@]42CCN([C@H]6C2OC2(C)C)[C@H]13 (some centres undefined),i,i,i,-6.5*,i,i,i,i,30%*,66%*,·,
CC(C)Oc1ccc(C(CCN)C2CCCCC2)cc1 (centres undefined),i,i,i,-6.7*,i,·,·,·,·,i,i,TRPC4 spec 2=51%*;TRPC4 spec=i;HEK293 MPD ctr 2-1=i;HEK293 MPD ctr-1=i
Cc1cccc(CCN2CCC(C(=O)c3ccc(NS(C)(=O)=O)cc3)CC2)n1,i,i,i,i,i,·,·,·,·,·,·,
